How the values were obtained:
[1] = Blood pressure monitoring after infusion; assay type: in vivo, human
non-Hodgkin's lymphoma = assay: Tumor response by International Working Group response criteria for lymphoma; assay type: in vivo, human; conditions: follicular lymphoma (FL), six patients
In short: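 NHL expansion cohort (follicular lymphoma and DLBCL) received 0.8 mg/kg as a 1-h IV infusion on days 1, 8 and 15 of each 28-day cycle, continued until progression or unfavourable risk:benefit. Response was judged by investigator assessment using International Working Group lymphoma criteria.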

SMILES: COc1c(OCCCN2CCOCC2)ccc2c1N=C(NC(=O)c1cnc(N)nc1)N1CCN=C21 [copanlisib, Copanlisib]
- time of peak of post-infusion increase in blood pressure ([1]; in vivo): 1 to 2 h
- time to resolution of post-infusion increase in blood pressure ([1]; post-infusion): ≤ 24 h
- response rate (non-Hodgkin's lymphoma): 100%

— publication PMC5035790 (Annals of Oncology, 2016)
